Assay results published in article PMC4207532 (Journal of Medicinal Chemistry, 2014).
“And” between values parts separate entries of the source, which are not always exact repeats. Equal entries are not always repeated. “Also recorded” adds a separate entry of the source.

How the values were obtained:
[1] = Absorption spectra in CH3OH; type: physicochemical
[2] = Steady-state fluorescence in CH3OH; type: physicochemical; conditions: excitation at 532 nm; for Quantum yield for fluorescence ΦFL: 3 as standard, ±SD
Method in brief: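 Steady-state emission spectra recorded in CH3OH on a spectrofluorometer with 532 nm excitation. Quantum yield determined relative to a reference rhodamine dye in CH3OH (ΦFL = 0.93).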

[3] = Singlet oxygen yield from 1O2 luminescence at 1270 nm; type: physicochemical; conditions: air-saturated CH3OH; ±SD
Method in brief: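 Air-saturated CH3OH solutions in quartz cuvettes. Excitation by 532 nm second harmonic of a nanosecond-pulsed Nd:YAG laser (20 Hz) for time-resolved 1O2 luminescence decay at 1270 nm. Emission collected at 90° through a 950 nm long-pass filter onto an NIR-detector spectrometer. Steady-state NIR emission spectra used a 532 nm diode-pumped solid-state laser.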

Colo-26 cells [4] = test: Uptake in Colo-26 cells with and without verapamil by flow cytometry; type: cell-based, murine; conditions: for Uptake relative to the corresponding thioamide derivative: Colo-26 cells, Figure 2; for Increase in uptake in the presence of VER: 0.5 μM dye, 1 h, with vs without 100 μM verapamil, mean fluorescence
Method in brief: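 Colo-26 cells exposed 1 h to 0.5 μM dye with or without 100 μM verapamil, then analysed by flow cytometry with 561 nm excitation and 710 nm emission. Mean cellular fluorescence compared between conditions; error bars SD.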

Colo-26 cells [5] = test: Phototoxicity toward Colo-26 cells with tunable dye laser; type: cell-based, murine; conditions: for Phototoxicity (in words): 0.15 μM, 5.0 J cm^–2 of laser light; for LD50/EC50 (laser, 1.0 J cm^–2): dark LD50 over EC50 with 1.0 J cm^–2 of laser light
Colo-26 cells [6] = test: Combination PDT and doxorubicin in Colo-26 cells; type: cell-based, murine; conditions: for Synergy with Dox upon irradiation (in words): 0.15 μM dye, various Dox concentrations, 1.0 J cm^–2 laser light; for Phototoxicity (in words) in the absence of Dox: 0.15 μM, 1.0 J cm^–2 of 613 nm (15b, 17b) or 611 nm (16b, 18b) laser light, relative to dark controls; for Surviving fraction of the combination vs single treatments (in words) / Surviving fraction: 0.15 μM photosensitizer, 1.0 J cm^–2 of 611 nm light; for Surviving fraction of the combination vs single treatments (in words): 0.5 μM Dox; for Surviving fraction: 1.0 μM Dox; for Dox-only concentration giving the same surviving fraction as the combination: combination: 0.15 μM photosensitizer, 0.05 μM Dox, 1.0 J cm^–2 of light
Method in brief: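 Colo-26 cells were seeded at 10 000/well and grown 24 h in RPMI 1640 with 10% FBS. Dye at 0.15 μM (ethanol stock) plus Dox at 0.005–5.0 μM were added together as 10× medium solutions, alongside single-agent wells. After 1 h dark, wells were kept dark or laser-irradiated at λmax (±2 nm), 3.2 mW cm–2, to 1 J cm–2. Fresh medium, 48 h at 37 °C, 5% CO2. SRB assay read at 570 nm; six replicates, ±SD, pairwise […].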

[7] = Photostability under continuous illumination; type: physicochemical
Method in brief: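 Dye in 10% CH3OH/pH 7.4 buffer under continuous tungsten-source illumination at 50 mW cm–2. Loss of dye chromophore was followed as a function of delivered fluence and treated as first-order, giving the fluence for half-loss.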

P-gp [8] = molecular target: P-gp (Homo sapiens, UniProt P08183); test: P-gp transport and cell association in MDCKII-MDR1 monolayers; type: in vitro ADME; conditions: dog, MDCK-MDR1
P-gp (Homo sapiens, UniProt P08183), sequence (P08183 whole entry): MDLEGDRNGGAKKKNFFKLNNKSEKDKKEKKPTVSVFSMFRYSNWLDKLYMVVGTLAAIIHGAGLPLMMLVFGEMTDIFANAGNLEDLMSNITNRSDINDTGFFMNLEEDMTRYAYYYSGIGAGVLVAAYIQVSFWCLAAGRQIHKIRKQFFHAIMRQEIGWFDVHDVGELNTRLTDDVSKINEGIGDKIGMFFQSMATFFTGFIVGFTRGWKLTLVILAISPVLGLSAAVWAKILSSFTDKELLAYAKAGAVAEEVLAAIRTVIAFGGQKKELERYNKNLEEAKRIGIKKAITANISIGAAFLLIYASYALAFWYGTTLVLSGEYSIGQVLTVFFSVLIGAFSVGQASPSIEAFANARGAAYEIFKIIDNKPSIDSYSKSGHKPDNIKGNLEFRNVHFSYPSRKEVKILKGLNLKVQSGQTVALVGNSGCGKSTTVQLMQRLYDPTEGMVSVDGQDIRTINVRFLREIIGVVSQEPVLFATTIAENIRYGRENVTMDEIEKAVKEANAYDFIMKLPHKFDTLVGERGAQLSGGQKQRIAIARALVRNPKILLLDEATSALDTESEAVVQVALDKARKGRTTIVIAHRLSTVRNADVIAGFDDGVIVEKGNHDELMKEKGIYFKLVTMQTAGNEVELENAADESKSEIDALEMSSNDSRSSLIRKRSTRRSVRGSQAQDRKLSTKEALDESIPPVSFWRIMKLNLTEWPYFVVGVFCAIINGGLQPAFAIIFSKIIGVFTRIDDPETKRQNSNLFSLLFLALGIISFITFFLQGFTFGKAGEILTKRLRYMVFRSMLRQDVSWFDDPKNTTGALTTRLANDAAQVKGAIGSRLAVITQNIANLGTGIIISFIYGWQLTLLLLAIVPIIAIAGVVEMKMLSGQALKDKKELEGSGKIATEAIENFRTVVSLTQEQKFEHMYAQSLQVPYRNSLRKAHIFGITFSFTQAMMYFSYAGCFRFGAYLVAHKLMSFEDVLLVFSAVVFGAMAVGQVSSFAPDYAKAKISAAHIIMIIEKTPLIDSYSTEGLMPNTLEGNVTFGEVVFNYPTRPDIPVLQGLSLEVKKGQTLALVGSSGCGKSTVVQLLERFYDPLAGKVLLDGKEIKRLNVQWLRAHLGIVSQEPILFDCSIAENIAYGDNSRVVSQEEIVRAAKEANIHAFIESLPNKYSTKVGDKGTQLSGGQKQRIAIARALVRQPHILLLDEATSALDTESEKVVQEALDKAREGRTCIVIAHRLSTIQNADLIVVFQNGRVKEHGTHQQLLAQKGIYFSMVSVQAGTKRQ

P-gp [9] = test: as above; type: in vitro ADME; conditions: dog, MDCK-MDR1, with 24 (LSN 335984), 5 μM
[10] = tested on: mitochondria of Colo-26 cells; test: Colocalization by ImageStream flow cytometry; type: cell-based, murine; conditions: Colo-26 cells incubated with both agents; ±SD
Method in brief: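 Colo-26 cells (5 × 10^5 in 0.5 mL medium) co-incubated 15 min with MitoTracker Green and MitoTracker Red. Cells were then centrifuged, and medium replaced with Hanks PBS. Resuspended cells kept on ice and imaged by ImageStream (480–560 and 642–745 nm channels; MTG excited at 488 nm). Per-cell similarity was a log-transformed Pearson correlation of spatially correlated pixel intensities over the whole cell, averaged over 1300 cells.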

[11] = in CH3OH; cited from earlier work
P-gp [12] = conditions: 5 μM; cited from earlier work
isolated P-gp = conditions: ref 7−9; cited from earlier work
[13] = 350–800 nm light at 50 mW cm^–2, 10% CH3OH in pH 7.4 buffer

Molecule	Absorption maximum λmax [1] [nm]	Molar extinction coefficient ε [1]	Fluorescence emission maximum λFL [2] [nm]	Quantum yield for fluorescence ΦFL [2]	Quantum yield for the generation of singlet oxygen Φ(1O2) [3]	LD50/EC50 (laser, 1.0 J cm^–2) (Colo-26 cells [5])	Synergy with Dox upon irradiation (in words) (Colo-26 cells [6])	Phototoxicity (in words) in the absence of Dox (Colo-26 cells [6])	further results
CCN(CC)C(=O)c1ccc(-c2c3ccc(=[N+](C)C)cc-3[se]c3cc4c(cc23)C(C)(C)CCN4C)s1.[Cl-] [15b, 9-(5-(Diethylcarbamoyl)thiophen-2-yl) Selenorhodamine]	609	7.18 × 10^4 M^–1 cm^–1	636	0.009 ± 0.001	0.50 ± 0.03	22	No synergy; also recorded: do not show significant synergistic effects	no significant phototoxicity	Uptake relative to the corresponding thioamide derivative (Colo-26 cells [4]): 40–50%; Phototoxicity (in words) (Colo-26 cells [5]): some phototoxicity
CCN(CC)C(=S)c1ccc(-c2c3ccc(=[N+](C)C)cc-3[se]c3cc4c(cc23)C(C)(C)CCN4C)s1.[Cl-] [16b, 9-(5-(Diethylcarbamothioyl)thiophen-2-yl) Selenorhodamine]	608	9.78 × 10^4 M^–1 cm^–1	635	0.008 ± 0.001	0.54 ± 0.03	> 55	synergistic effects	some phototoxicity	Fluence after which half of the dye chromophore is lost [7, 13]: ~230 J cm^–2; Increase in uptake in the presence of VER (Colo-26 cells [4]): 1.3- to 2 fold and 2 fold; Surviving fraction of the combination vs single treatments (in words) (Colo-26 cells [6]): statistically significant decrease; Surviving fraction (Colo-26 cells [6]): ≤ 0.20; Dox-only concentration giving the same surviving fraction as the combination (Colo-26 cells [6]): 0.5 µM
CN1CCC(C)(C)c2cc3c(-c4ccc(C(=O)N5CCCCC5)s4)c4ccc(=[N+](C)C)cc-4[se]c3cc21.[Cl-] [17b, 9-(5-(Piperidylcarbamoyl)thiophen-2-yl) Selenorhodamine]	609	8.73 × 10^4 M^–1 cm^–1	634	0.009 ± 0.001	0.48 ± 0.03	26	No synergy; also recorded: do not show significant synergistic effects	no significant phototoxicity	Uptake relative to the corresponding thioamide derivative (Colo-26 cells [4]): 40–50%; Phototoxicity (in words) (Colo-26 cells [5]): little if any phototoxicity; EC50 (Colo-26 cells [5]; Mus musculus, 48 h, read-out: EC50 (λmax ± 2 nm), 0.5 J cm^–2): > 0.5 µM; Papp A→B at 1 h, 5 μM (P-gp [8]): 0.09 ± 0.03 ×10⁻⁶ cm/s; Papp B→A at 1 h, 5 μM (P-gp [8]): 16.4 ± 0.4 ×10⁻⁶ cm/s; efflux ratio at 1 h, 5 μM (P-gp [8]): 182; Papp A→B at 1 h, 5 μM (P-gp [9]): 0.1 ± 0.01 ×10⁻⁶ cm/s; Papp B→A at 1 h, 5 μM (P-gp [9]): 1.11 ± 0.02 ×10⁻⁶ cm/s; Papp at 1 h, 5 μM (P-gp [9]): ~0.6 ×10⁻⁶ cm/s
CN1CCC(C)(C)c2cc3c(-c4ccc(C(=S)N5CCCCC5)s4)c4ccc(=[N+](C)C)cc-4[se]c3cc21.[Cl-] [18b, 9-(5-(Piperidylcarbamothioyl)thiophen-2-yl) Selenorhodamine]	608	8.11 × 10^4 M^–1 cm^–1	634	0.008 ± 0.001	0.44 ± 0.03	> 55	synergistic effects	some phototoxicity	Fluence after which half of the dye chromophore is lost [7, 13]: ~230 J cm^–2; Fluence after which half of the dye chromophore is lost ([7]; 500–800 nm light at 50 mW cm^–2, 10% CH3OH in pH 7.4 buffer): ~850 J cm^–2; Increase in uptake in the presence of VER (Colo-26 cells [4]): 1.3- to 2 fold and 2 fold; Papp A→B at 1 h, 5 μM (P-gp [8]): 0.19 ± 0.05 ×10⁻⁶ cm/s; Papp B→A at 1 h, 5 μM (P-gp [8]): 2.9 ± 0.3 ×10⁻⁶ cm/s; efflux ratio at 1 h, 5 μM (P-gp [8]): 15; Papp A→B at 1 h, 5 μM (P-gp [9]): 0.17 ± 0.02 ×10⁻⁶ cm/s; Papp B→A at 1 h, 5 μM (P-gp [9]): 0.18 ± 0.01 ×10⁻⁶ cm/s; Papp at 1 h, 5 μM (P-gp [9]): ~0.2 ×10⁻⁶ cm/s; Surviving fraction of the combination vs single treatments (in words) (Colo-26 cells [6]): statistically significant decrease; Surviving fraction (Colo-26 cells [6]): ≤ 0.20; Dox-only concentration giving the same surviving fraction as the combination (Colo-26 cells [6]): 0.3 µM
C[n+]1c(C=CC=C2N(Cc3ccc(CCl)cc3)c3cc(Cl)c(Cl)cc3N2Cc2ccc(CCl)cc2)oc2ccccc21.[Cl-] [MTG, 2-[3-[5,6-dichloro-1,3-bis[[4-(chloromethyl)phenyl]methyl]-1,3-dihydro-2H-benzimidazol-2-ylidene]-1-propenyl]-3-methylbenzoxazolium chloride]	–	–	–	–	–	–	–	–	Mean bright detail similarity score with MTR [10]: 2.0 ± 0.8
CC/N=c1\cc2oc3cc(NCC)c(C)cc3c(-c3ccccc3C(=O)OCC)c-2cc1C [compound 3, rhodamine 6G]	–	–	–	–	–	–	–	–	Quantum yield for fluorescence ΦFL (standard) [11]: 0.93
O[C@@H](COc1cccc2ncccc12)CN1CCN([C@@H]2c3ccccc3[C@@H]3[C@H](c4ccccc42)C3(Cl)Cl)CC1 [compound 24]	–	–	–	–	–	–	–	–	P-gp inhibition (in words) (P-gp [12]): completely inhibits P-gp
tetramethylrosamine [1 (E = O)]	–	–	–	–	–	–	–	–	Transport rate relative to rhodamine 123 (2) or rhodamine 6G (3) (isolated P-gp): 5- to 10 fold
